≈ marks a conversion by molar mass, not a printed value. Where two headings read alike, the source gives them in different places.
Tests used:
[1] = system: FCoV 79-1683 (serotype II); experiment: Immunoperoxidase; type: cell-based, feline coronavirus; details: read-out: EC50 (50% inhibition of virus infection), FCoV 79-1683 (serotype II)
Method in brief: (§1)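 FCWF monolayers were given virus (MOI 0.5) that had been preincubated 1 h at 37 °C with test compound, for 1 h after a PBS-DEAE wash, then washed and given compound at the same concentrations. Cells were fixed in 4% formaldehyde for 15 min at 6 h post-infection (16 h for serotype I strain), permeabilised with 70% ethanol, and stained with cat FIP ascitic fluid plus HRP goat anti-cat. EC50 is 50% fewer microscopically counted infected foci than mock-treated cells.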

[2] = Cytotoxicity MTT assay, Vero cells; type: cell-based, simian; details: monkey (simian), Vero cells
Method in brief: (§2)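 Cells grown in DMEM with 10% FBS and antibiotics were kept with a range of test compound concentrations for 3 days at 37 °C, 5% CO2. MTT was added to 0.5 mg/ml final for 2 h at 37 °C. Medium was removed and cells were lysed in DMSO (10 min, room temperature, rocking). OD was read at 570 nm. CC50 is the concentration lowering viability of 50% of cells, ± S.D.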

[3] = Cytotoxicity MTT assay, FCWF cells; type: cell-based, feline; details: cat, FCWF cells
Method in brief: as §2

[4] = Maximum solubility of the compound; type: physicochemical
[5] = system: FIPV Black TN406HP (serotype I); experiment: Immunoperoxidase; type: cell-based, feline coronavirus; details: read-out: EC50 (50% inhibition of virus infection), FIPV Black TN406HP (serotype I)
Method in brief: as §1

[6] = system: porcine alveolar macrophages (PAMs); experiment: Cytotoxicity by EMA staining, PAMs; type: cell-based; details: read-out: CC50 (50% cytotoxicity), PAMs, 24 h, ± S.D.
[7] = system: Berne virus torovirus; experiment: Colorimetric MTT antiviral assay, Berne virus; type: cell-based, equine torovirus; details: read-out: EC50 (50% inhibition of virus infection), Berne virus torovirus
Method in brief: (§3)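 100 TCID50 of virus was preincubated with graded test compound for 1 h at 37 °C, 5% CO2, added to PBS-DEAE-washed cells for 1 h, then removed, and compound was re-added at the same concentrations in DMEM with 5% FBS. MTT (0.5 mg/ml final) was added for 2 h at day 2 (FCoV 79-1683, FIPV 79-1146) or day 3 (others), then DMSO lysis and OD570. EC50 is 50% protection from CPE.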

[8] = Cytotoxicity MTT assay, LR7 cells; type: cell-based, mouse; details: mouse
Method in brief: as §2

[9] = system: IBV Beaudette; experiment: Colorimetric MTT antiviral assay, IBV Beaudette; type: cell-based, infectious bronchitis virus; details: read-out: EC50 (50% inhibition of virus infection), IBV Beaudette
Method in brief: as §3

[10] = system: ST cells; experiment: Cytotoxicity MTT assay, ST cells; type: cell-based, porcine; details: read-out: CC50 (50% cytotoxicity), ST, 3 days, ± S.D.
Method in brief: as §2

[11] = system: MHV-EFLM; experiment: Immunoperoxidase; type: cell-based, mouse hepatitis virus; details: read-out: EC50 (50% inhibition of virus infection), MHV-EFLM
Method in brief: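 Murine LR7 fibroblasts expressing the MHV receptor were infected at MOI 0.5 with virus preincubated 1 h at 37 °C with test compound. After 1 h the inoculum was removed, cells were washed, and compound was re-added at the same concentrations. At 6 h cells were fixed in 4% formaldehyde and permeabilised with 70% ethanol. Immunoperoxidase staining used rabbit anti-MHV polyclonal plus HRP swine anti-rabbit. EC50 is the concentration lowering light-microscope infected-cell counts by 50% versus mock.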

[12] = system: Equine arteritis virus; experiment: Colorimetric MTT antiviral assay, equine arteritis virus; type: cell-based; details: read-out: EC50 (50% inhibition of virus infection), Equine arteritis virus
Method in brief: as §3

[13] = Cytotoxicity MTT assay, Ederm cells; type: cell-based, equine; details: horse, equine dermis (Ederm) cells
Method in brief: as §2

[14] = system: FIPV-Δ3abcFL (serotype II); experiment: Immunoperoxidase; type: cell-based, feline coronavirus; details: read-out: EC50 (50% inhibition of virus infection), FIPV-Δ3abcFL (serotype II)
Method in brief: as §1

[15] = system: FIPV 79-1146 (serotype II); experiment: Colorimetric MTT antiviral assay, FIPV 79-1146; type: cell-based, feline coronavirus; details: read-out: EC50 (50% inhibition of virus infection), FIPV 79-1146 (serotype II), FCWF cells, 100 TCID50, 2 days, ± S.D.
Method in brief: as §3

[16] = system: FCWF cells; experiment: Cytotoxicity MTT assay, FCWF cells; type: cell-based, feline; details: read-out: CC50 (50% cytotoxicity), FCWF; MTT assay, 3 days; ± S.D.
Method in brief: as §2

[17] = system: LR7 cells; experiment: Cytotoxicity MTT assay, LR7 cells; type: cell-based, mouse; details: read-out: CC50 (50% cytotoxicity), LR7; MTT assay, 3 days; ± S.D.
Method in brief: as §2

[18] = system: retroviruses; details: read-out: EC50 against retroviruses; earlier studies; ref Balzarini et al., 1992; cited from earlier work
[19] = system: FIPV Black TN406HP (serotype I); experiment: Colorimetric MTT antiviral assay, FIPV Black TN406HP; type: cell-based, feline coronavirus; details: read-out: EC50 (50% inhibition of virus infection), FIPV Black TN406HP (serotype I), FCWF cells, 100 TCID50, 3 days, ± S.D.
Method in brief: as §3

[20] = system: Vero cells; experiment: Cytotoxicity MTT assay, Vero cells; type: cell-based, simian; details: read-out: CC50 (50% cytotoxicity), Vero; MTT assay, 3 days; ± S.D.
Method in brief: as §2

[21] = system: TGEV Purdue; experiment: Colorimetric MTT antiviral assay, TGEV Purdue; type: cell-based, transmissible gastroenteritis virus; details: read-out: EC50 (50% inhibition of virus infection), TGEV Purdue, ST cells, 100 TCID50, 3 days, ± S.D.
Method in brief: as §3

[22] = system: PRRSV Lelystad virus; experiment: Immunoperoxidase; type: cell-based, porcine reproductive and respiratory syndrome virus; details: IPOX assay; for PRRSV Lelystad virus infection of PAMs reduced to: at 2 μM; for EC50: read-out: EC50 (50% inhibition of virus infection), PRRSV Lelystad virus, PAMs, MOI 1, 10 h post-infection, ± S.D.
Method in brief: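 Primary porcine alveolar macrophages were kept in EMEM with 10% FBS at 37 °C, 5% CO2. Virus at MOI 1 was preincubated 1 h at 37 °C with test compound, then added to cells for 1 h. Cells were washed with FBS-free medium and fixed in −20 °C methanol at 10 h post-infection. Peroxidase was blocked with azide/H2O2. Staining used anti-nucleocapsid MAb P3/27 with HRP anti-mouse. Infected cells were counted by light microscopy against mock-treated cells.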

[23] = system: FCoV 79-1683 (serotype II); experiment: Colorimetric MTT antiviral assay, FCoV 79-1683; type: cell-based, feline coronavirus; details: read-out: EC50 (50% inhibition of virus infection), FCoV 79-1683 (serotype II), FCWF cells, 100 TCID50, 2 days, ± S.D.
Method in brief: as §3

[24] = system: equine dermis (Ederm) cells; experiment: Cytotoxicity MTT assay, Ederm cells; type: cell-based; details: read-out: CC50 (50% cytotoxicity), Ederm; MTT assay, 3 days; ± S.D.
Method in brief: as §2

[25] = IPOX assay, FCWF cells, MOI 0.5, 6 h post-infection, ± S.D.
[26] = IPOX assay, FCWF cells, MOI 0.5, 16 h post-infection, ± S.D.
[27] = MTT assay, Ederm cells, 100 TCID50, 3 days, ± S.D.
[28] = MTT assay, Vero cells, 100 TCID50, 3 days, ± S.D.
[29] = IPOX assay, LR7 cells, MOI 0.5, 6 h post-infection, ± S.D.

Row | Molecule | CC50 [6] [µM] | CC50 [10] [µM] | EC50 [15] [µM] | CC50 [16] [µM] | CC50 [17] [µM] | EC50 [19] [µM] | EC50 [1, 25] [µM] | CC50 [20] [µM] | EC50 [5, 26] [µM] | EC50 [7, 27] [µM] | EC50 [9, 28] [µM] | EC50 [21] [µM] | PRRSV Lelystad virus infection of PAMs reduced to [22] [%] | EC50 [22] [µM] | EC50 [23] [µM] | EC50 [11, 29] [µM] | EC50 [12, 27] [µM] | CC50 [24] [µM] | EC50 [14, 25] [µM] | other results
1 | CN[C@@H]1[C@H](O[C@@H]2OC[C@@H](O)[C@H](O)[C@H]2O)[C@@H](O)[C@H](O[C@H]2c3cc(C)c(C(=O)N[C@H](C)C(=O)O)c(O)c3-c3c(cc4c(c3O)C(=O)c3cc(OC)cc(O)c3C4=O)[C@@H]2O)O[C@@H]1C [PRM-A, pradimicin-A, reference compound] | 18.1 ± 6.4 | 121 ± 27.6 |  |  |  |  |  |  |  |  |  |  |  |  |  |  |  |  |  | EC50 ([1]; Alphacoronavirus 1, 6 h): > 120 µM; CC50 at 3 days [2]: 120 ± 32.4 µM; CC50 at 3 days [3]: > 120 µM; solubility [4]: 120 µM (≈ 101 µg/mL); EC50 ([5]; Alphacoronavirus 1, 16 h): 7.8 ± 2 µM; EC50 ([7]; Equine torovirus, 72 h): 31 ± 24 µM; CC50 at 3 days [8]: > 120 µM; EC50 ([9]; Avian coronavirus, Vero, 72 h): 2.9 ± 2 µM; EC50 ([11]; Murine coronavirus, LR7, 6 h): 10.7 ± 5.8 µM; EC50 ([12]; Equine arteritis virus, 72 h): > 120 µM; CC50 at 3 days [13]: > 120 µM; EC50 ([14]; Alphacoronavirus 1, 6 h): > 120 µM
2 | Cymbidium sp. agglutinin [CA] |  |  | 0.29 ± 0.11 | 3.3 ± 0.8 | > 4 | 0.13 ± 0.002 |  |  |  |  |  |  |  |  |  |  |  |  |  | EC50 [18]: 0.003 µM
3 | Galanthus nivalis agglutinin [GNA] | > 2 | > 2 | 0.13 ± 0.002 | > 2 | > 2 | 0.008 ± 0.005 | 0.2 ± 0.06 | > 2 | 0.012 ± 0.006 | 0.12 ± 0.09 | 0.0002 ± 0.0002 | 0.004 ± 0.0008 | 40 | > 2 | 0.43 ± 0.3 | 0.04 ± 0.02 | 0.18 ± 0.07 | > 2 | 0.07 ± 0.04 | 
4 | Hippeastrum hybrid agglutinin [HHA] | > 2 | > 2 | 0.1 ± 0.002 | > 2 | > 2 | 0.007 ± 0.003 | 0.06 ± 0.02 | > 2 | 0.004 ± 0.002 | 0.07 ± 0.07 | 0.0002 ± 0.0002 |  | 40 | > 2 | 0.11 ± 0.03 | 0.07 ± 0.02 | 0.13 ± 0.04 | 1.9 ± 0.3 | 0.03 ± 0.02 | 
5 | cyanovirin-N (protein, UniProt P81180 1-101, looked up) Cyanovirin-N: LGKFSQTCYNSAIQGSVLTSTCERTNGGYNTSSIDLNSVIENVDGSLKWQPSNFIETCRNTQLAGSSELAAECKTRAQQFVSTKINLDDHIANIDGTLKYE |  |  |  | 1.4 ± 0.5 | > 2 |  |  |  |  |  |  |  |  |  |  |  |  |  |  | 
6 | Urtica dioica agglutinin (protein, UniProt P11218 24-372, looked up) Lectin/endochitinase 1: QRCGSQGGGGTCPALWCCSIWGWCGDSEPYCGRTCENKCWSGERSDHRCGAAVGNPPCGQDRCCSVHGWCGGGNDYCSGSKCQYRCSSSVRGPRVALSGNSTANSIGNVVVTEPLFDQMFSHRKDCPSQGFYSYHSFLVAAESFPAFGTIGDVATRKREVAAFLAHISQATSGERSDVENPHAWGLCHINTTTVTENDFCTSSDWPCAAGKKYSPRGPIQLTHNFNYGLAGQAIGEDLIQNPDLVEKDPIISFKTALWFWMSQHDNKPSCHDIVLNANSAANRIPNKGVIGNIISRAFGHDDFAVRSSSIGFYKRYCDMLGVSYGHDLKYWFDNTPSSEFQRIQMRVAA | > 12 | 6.1 ± 1 | 0.24 ± 0.14 | 2.2 ± 0.3 | 9.9 ± 4.8 | 0.023 ± 0.012 | 0.17 ± 0.1 | 3.4 ± 1.3 | 0.02 ± 0.01 | 0.25 ± 0.2 | 0.05 ± 0.05 | 0.08 ± 0.07 |  | 4.8 ± 3.2 | 0.11 ± 0.03 | 0.53 ± 0.02 | 0.39 ± 0.01 | 9.5 ± 3.1 | 0.14 ± 0.05 | 

Reference: PMC7132385 (Antiviral Research, 2007)
